From ChEMBL document CHEMBL5705894, “SB1518, a novel macrocyclic pyrimidine-based JAK2 inhibitor for the treatment of myeloid and lymphoid malignancies” (Leukemia, 2011)
Activity calls are given as the source filed them. No cut-off for these calls is given here.

Tests used:
[1] = system: SET-2; assay: Induction of cell cycle arrest in human SET2 cells expressing JAK2 V617F mutant assessed as accumulation of cells at G0/1 phase incubated for 24 hrs by PI staining based flow cytometry; format: functional
How it was run: (§1)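 Cells were fixed in 70% ice-cold ethanol and stained with propidium iodide, then analysed by flow cytometry for cell-cycle distribution.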

[2] = system: MKN-7; assay: Antiproliferative activity against human MKN-7 cells assessed as inhibition of cell viability incubated for 48 hrs by CellTiterGlo assay; format: functional, cell-based; settings: MKN-7, 48 h
How it was run: (§2)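 Cells seeded at 30–50% confluency in 96-well plates, then treated the next day in triplicate at up to 10 μM for 48 h. Viability read by CellTiter-Glo luminescence. IC50 taken from fitted dose–response curves.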

[3] = system: MOLM-13; assay: Antiproliferative activity against human MOLM-13 cells harboring FLT3-ITD mutant assessed as inhibition of cell viability incubated for 48 hrs by CellTiterGlo assay; format: functional, cell-based; settings: MOLM-13, 48 h; how it was run: as §2
[4] = system: SET-2; assay: Anti-tumor activity against human SET2 cells xenografted in SCID Beige mouse assessed as tumor growth inhibition at 75 mg/kg, po administered for 18 days and measured twice a week relative to control; format: functional; settings: SET-2, 432 h, time 18 day, read-out: TGI
How it was run: (§3)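 SCID beige mice received 5 × 10^6 SET-2 cells subcutaneously in the right flank, in serum-free medium mixed 1:1 with Matrigel. Dosing began when tumors averaged about 280 mm3 (day 31). Oral gavage at 10 ml/kg for 18 consecutive days, 12 mice per group. Caliper volume = (w² × l)/2. Animals were killed 3 h after the final dose.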

[5] = system: A2780; assay: Antiproliferative activity against human A2780 cells assessed as inhibition of cell viability incubated for 48 hrs by CellTiterGlo assay; format: functional, cell-based; settings: A2780, 48 h; how it was run: as §2
[6] = system: SET-2; assay: Induction of apoptosis in human SET2 cells assessed as activation of caspase-3/7 incubated for 16 hrs; format: functional, cell-based
How it was run: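 SET-2 and Karpas 1106P cells were exposed to graded drug concentrations for 16 h. Apoptosis was read as caspase-3/7 activation.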

[7] = system: COLO 205; assay: Antiproliferative activity against human COLO 205 cells assessed as inhibition of cell viability incubated for 48 hrs by CellTiterGlo assay; format: functional, cell-based; settings: COLO 205, 48 h; how it was run: as §2
[8] = system: Tyrosine-protein kinase JAK2 (Mus musculus), Q62120 [V617F]; assay: Inhibition of JAK2 V617F mutant expressed in mouse BaF3 cells assessed as decreased total tyrosine phosphorylation at 1000 nM incubated for 3 hrs by Western blotting analysis; format: cell-based
[9] = system: SET-2; assay: Anti-tumor activity against human SET2 cells xenografted in SCID Beige mouse assessed as tumor growth inhibition at 150 mg/kg, po administered for 18 days and measured twice a week relative to control; format: functional; settings: SET-2, 432 h, time 18 day, read-out: TGI; how it was run: as §3
[10] = system: Tyrosine-protein kinase JAK2 (Homo sapiens), O60674 [V617F]; settings: SET2, dose 8-1000 nM, time 3.0 hrs
[11] = system: Tyrosine-protein kinase JAK2 (Homo sapiens), O60674 [V617F]; settings: SET2, dose 1000.0 nM, time 3.0 hrs
[12] = system: Mus musculus; assay: In vivo inhibition of JAK2 V617F mutant in SCID Beige mouse xenografted with human SET2 cells assessed as increased JAK2 phosphorylation at Y1007/8 by immunoblotting analysis; format: functional, organism-based; settings: dose 75-150 mg/kg, route po
How it was run: (§4)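 Subcutaneous SET-2 tumors in SCID beige mice. Single oral doses of 75 or 150 mg/kg were given at about 300 mm3 tumor size; in the chronic arm, dosing ran for 18 days. Tumors were collected 3 h post-dose, lysed, and immunoblotted for pJAK2 (Y1007/8) and pSTAT5.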

[13] = system: MCF7; assay: Antiproliferative activity against human MCF7 cells assessed as inhibition of cell viability incubated for 48 hrs by CellTiterGlo assay; format: functional, cell-based; settings: MCF7, 48 h; how it was run: as §2
[14] = system: Karpas-1106P; assay: Induction of cell cycle arrest in human KARPAS-1106P cells expressing JAK2 assessed as decrease in accumulation of cells at S phase incubated for 24 hrs by PI staining based flow cytometry; format: functional; how it was run: as §1
[15] = system: U-266; assay: Antiproliferative activity against human U-266 cells assessed as inhibition of cell viability incubated for 48 hrs by CellTiterGlo assay; format: functional, cell-based; settings: U-266, 48 h; how it was run: as §2
[16] = system: SNU-387; assay: Antiproliferative activity against human SNU-387 cells assessed as inhibition of cell viability incubated for 48 hrs by CellTiterGlo assay; format: functional, cell-based; settings: SNU-387, 48 h; how it was run: as §2
[17] = system: Mus musculus; assay: In vivo inhibition of JAK2 V617F mutant in SCID Beige mouse xenografted with human SET2 cells assessed as decreased STAT5 phosphorylation at Y694 at 75 to 150 mg/kg, po administered for 18 days and measured after 3 hrs by Western blotting analysis; format: functional, organism-based; settings: dose 75-150 mg/kg, time 18.0 day; how it was run: as §4
[18] = system: MOLT-4; assay: Antiproliferative activity against human MOLT-4 cells assessed as inhibition of cell viability incubated for 48 hrs by CellTiterGlo assay; format: functional, cell-based; settings: MOLT-4, 48 h; how it was run: as §2
[19] = system: A549; assay: Antiproliferative activity against human A549 cells assessed as inhibition of cell viability incubated for 48 hrs by CellTiterGlo assay; format: functional, cell-based; settings: A549, 48 h; how it was run: as §2
[20] = system: SET-2; assay: Induction of cell cycle arrest in human SET2 cells expressing JAK2 V617F mutant assessed as decrease in accumulation of cells at S-phase incubated for 24 hrs by PI staining based flow cytometry; format: functional; how it was run: as §1
[21] = system: Mus musculus; assay: In vivo inhibition of JAK2 V617F mutant in SCID Beige mouse xenografted with human SET2 cells assessed as decreased STAT5 phosphorylation at Y694 by immunoblotting analysis; format: functional, organism-based; settings: dose 75-150 mg/kg, route po; how it was run: as §4
[22] = biological target: Tyrosine-protein kinase JAK2 (Homo sapiens) (UniProt O60674); settings: KARPAS-1106P, dose 8-1000 nM, time 3.0 hrs
[23] = system: Karpas-1106P; assay: Antiproliferative activity against human KARPAS-1106P cells harboring JAK2 assessed as inhibition of cell viability incubated for 48 hrs by CellTiterGlo assay; format: functional, cell-based; how it was run: as §2
[24] = system: Tyrosine-protein kinase JAK2 (Mus musculus), Q62120 [V617F]; assay: Inhibition of JAK2 V617F mutant expressed in mouse BaF3 cells assessed as reduction of STAT5 phosphorylation at Y694 by Western blotting analysis; format: cell-based

Sequence of Tyrosine-protein kinase JAK2 (Homo sapiens), O60674 [V617F] (O60674 whole entry V617F): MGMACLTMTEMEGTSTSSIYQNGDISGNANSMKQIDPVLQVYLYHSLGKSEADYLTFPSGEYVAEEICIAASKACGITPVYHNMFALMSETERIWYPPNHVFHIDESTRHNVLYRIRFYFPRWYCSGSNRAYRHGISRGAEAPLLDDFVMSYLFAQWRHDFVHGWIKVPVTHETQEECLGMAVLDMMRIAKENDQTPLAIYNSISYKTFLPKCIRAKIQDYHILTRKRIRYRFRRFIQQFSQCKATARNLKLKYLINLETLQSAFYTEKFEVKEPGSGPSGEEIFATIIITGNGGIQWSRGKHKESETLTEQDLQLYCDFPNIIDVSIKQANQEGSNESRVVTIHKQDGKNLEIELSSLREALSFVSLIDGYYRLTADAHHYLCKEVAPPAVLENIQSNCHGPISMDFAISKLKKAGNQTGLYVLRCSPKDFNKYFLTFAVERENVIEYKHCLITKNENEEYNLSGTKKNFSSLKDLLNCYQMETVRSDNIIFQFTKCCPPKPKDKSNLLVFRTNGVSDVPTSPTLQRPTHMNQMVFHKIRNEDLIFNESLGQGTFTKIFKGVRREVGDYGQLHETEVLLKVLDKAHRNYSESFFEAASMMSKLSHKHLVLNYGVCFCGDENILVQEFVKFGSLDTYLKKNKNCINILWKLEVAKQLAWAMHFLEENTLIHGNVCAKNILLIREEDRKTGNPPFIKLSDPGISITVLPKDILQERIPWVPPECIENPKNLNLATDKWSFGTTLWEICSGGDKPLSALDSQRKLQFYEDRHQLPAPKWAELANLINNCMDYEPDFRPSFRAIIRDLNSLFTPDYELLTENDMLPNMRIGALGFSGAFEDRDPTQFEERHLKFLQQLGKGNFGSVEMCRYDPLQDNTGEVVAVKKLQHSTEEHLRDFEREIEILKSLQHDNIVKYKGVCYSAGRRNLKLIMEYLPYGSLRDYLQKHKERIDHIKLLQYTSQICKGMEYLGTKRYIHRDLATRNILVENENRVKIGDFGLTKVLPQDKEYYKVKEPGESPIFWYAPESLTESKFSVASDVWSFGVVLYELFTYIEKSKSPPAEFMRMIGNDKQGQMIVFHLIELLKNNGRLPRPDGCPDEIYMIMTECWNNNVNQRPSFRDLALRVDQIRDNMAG
Sequence of Tyrosine-protein kinase JAK2 (Mus musculus), Q62120 [V617F] (Q62120 as listed by the source): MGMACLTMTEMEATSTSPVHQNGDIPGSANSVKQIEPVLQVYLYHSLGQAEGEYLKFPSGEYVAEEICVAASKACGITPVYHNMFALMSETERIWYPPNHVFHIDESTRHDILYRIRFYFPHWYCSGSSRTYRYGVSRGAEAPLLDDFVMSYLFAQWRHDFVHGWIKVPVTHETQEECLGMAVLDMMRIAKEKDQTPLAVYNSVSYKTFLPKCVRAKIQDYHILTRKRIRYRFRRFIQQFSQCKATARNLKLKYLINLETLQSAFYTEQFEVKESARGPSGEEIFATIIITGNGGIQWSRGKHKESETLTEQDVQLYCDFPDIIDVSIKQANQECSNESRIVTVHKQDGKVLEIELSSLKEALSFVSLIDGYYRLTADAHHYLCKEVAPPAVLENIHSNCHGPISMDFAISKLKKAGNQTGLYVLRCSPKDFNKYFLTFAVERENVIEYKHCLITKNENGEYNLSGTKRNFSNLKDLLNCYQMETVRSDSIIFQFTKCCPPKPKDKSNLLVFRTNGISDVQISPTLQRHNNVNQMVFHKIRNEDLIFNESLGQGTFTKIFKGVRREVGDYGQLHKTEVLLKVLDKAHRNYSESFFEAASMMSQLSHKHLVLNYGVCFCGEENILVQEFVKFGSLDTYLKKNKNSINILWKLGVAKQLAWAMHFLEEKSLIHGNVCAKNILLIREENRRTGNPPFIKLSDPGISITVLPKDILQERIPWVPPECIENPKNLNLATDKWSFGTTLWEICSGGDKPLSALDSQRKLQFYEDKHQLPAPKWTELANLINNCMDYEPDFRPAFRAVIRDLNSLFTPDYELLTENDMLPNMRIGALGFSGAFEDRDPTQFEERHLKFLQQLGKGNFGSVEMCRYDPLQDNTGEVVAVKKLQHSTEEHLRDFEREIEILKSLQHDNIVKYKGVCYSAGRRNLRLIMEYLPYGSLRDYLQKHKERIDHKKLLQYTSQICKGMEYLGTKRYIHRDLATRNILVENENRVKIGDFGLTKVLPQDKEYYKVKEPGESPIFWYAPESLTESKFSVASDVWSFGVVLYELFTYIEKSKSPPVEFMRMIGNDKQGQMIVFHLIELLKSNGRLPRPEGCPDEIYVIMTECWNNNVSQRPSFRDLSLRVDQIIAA
Sequence of Tyrosine-protein kinase JAK2 (Homo sapiens) (O60674 whole entry): as the sequence (O60674 whole entry V617F) above, with F617V counted along it

C1=N/C2=N/c3ccc(OCCN4CCCC4)c(c3)COC/C=C/COCc3cccc(c3)C(=C1)N2 [PACRITINIB]
Activity [1]: Dose-Dependent Effect | IC50 [2]: 2040 nM | IC50 [3]: 67 nM | inhibition in vivo at 75 mg/kg [4]: 40% | IC50 [5]: 664 nM | Activity [6]: Dose-Dependent Effect | EC50 ([6]; SET-2, 16 h): 571 nM | IC50 [7]: 2620 nM | inhibition [8]: Active | inhibition in vivo at 150 mg/kg [9]: 61% | inhibition [10]: Dose-Dependent Effect | inhibition [11]: Active | Activity [12]: Dose-Dependent Effect | IC50 [13]: 853 nM | Activity [14]: Dose-Dependent Effect | IC50 [15]: 1350 nM | IC50 [16]: 2030 nM | Activity [17]: Active | IC50 [18]: 750 nM | IC50 [19]: 2550 nM | Activity [20]: Dose-Dependent Effect | Activity [21]: Dose-Dependent Effect | inhibition [22]: Active | IC50 [23]: 348 nM | inhibition [24]: Active
